Reference: ChEMBL document CHEMBL1781878, “Novel carbamate cholinesterase inhibitors that release biologically active amines following enzyme inhibition” (Bioorg Med Chem Lett, 2009)
pIC50: −log10 of the molar value. Activity calls are given as the source filed them.

Experiments:
Rattus norvegicus [1] = experiment: Toxicity in rat assessed as induction of seizures incidence at 5 mg/kg, po; format: organism-based; parameters: dose 5 mg/kg, route oral; conditions: in vivo
Summary of the method: (§1)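 Rats dosed orally and observed for cholinergic signs (salivation, lacrimation, fasciculations, diarrhea, seizures) and overt behaviour including locomotor stimulation. MTD defined as the dose giving clear, reversible, non-life-threatening cholinergic effects.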

Rattus norvegicus [2] = experiment: Inhibition of total plasma cholinesterase in rat at 5 mg/kg, po measured 30 to 180 mins post dose; format: functional
Summary of the method: (§2)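 Oral dosing in saline to rats; animals sacrificed at 30, 60 and 180 min; plasma and brain processed and ChE activity read spectrophotometrically. Value is mean of the three time points; n = 4 rats per group.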

Rattus norvegicus [3] = experiment: Toxicity in rat assessed as induction of severe fasciculation, salivation and lacrimation incidence at 5 mg/kg, po; format: organism-based; parameters: dose 5 mg/kg, route oral; conditions: in vivo; summary of the method: as §1
Rattus norvegicus [4] = experiment: Toxicity in rat assessed as induction of diarrhea incidence at 5 mg/kg, po; format: organism-based; parameters: dose 5 mg/kg, route oral; conditions: in vivo; summary of the method: as §1
[5] = molecular target: Acetylcholinesterase (Homo sapiens) (UniProt P22303)
Rattus norvegicus [6] = experiment: Inhibition of total brain cholinesterase activity in rat at 5 mg/kg, po measured 30 to 180 mins post dose; format: functional; summary of the method: as §2
Rattus norvegicus [7] = experiment: Inhibition of total brain cholinesterase activity in rat at >64 mg/kg, po measured 30 to 180 mins post dose; format: functional
Summary of the method: (§3)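 Rats received oral saline solutions at the maximum tolerated or highest tested dose; after sacrifice, brain samples processed and total ChE activity determined spectrophotometrically versus control. n = 4 animals per group, mean given.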

Rattus norvegicus [8] = experiment: Inhibition of total plasma cholinesterase in rat at >64 mg/kg, po measured 60 mins post dose; format: functional
Summary of the method: (§4)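 Rats given oral saline solutions of compound at the maximum tolerated or highest tested dose; sacrificed 60 min post-dose, blood collected and processed, plasma ChE activity measured spectrophotometrically (Ellman-type). n = 4 rats per group; mean reported.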

Rattus norvegicus [9] = experiment: Inhibition of total brain cholinesterase activity in rat at 10 mg/kg, po measured 30 to 180 mins post dose; format: functional; summary of the method: as §3
Cholinesterase = Cholinesterase (Homo sapiens, UniProt P06276); experiment: Inhibition of purified human plasma BuChE preincubated for 30 mins before DTNB substrate addition by spectrophotometric assay based Ellman's method
Summary of the method: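 Enzyme: human BuChE purified from serum. Modified Ellman assay. Inhibitor preincubated with enzyme 30 min at 25 °C in 10 mM Tris pH 8.0, then acetylthiocholine (0.3 mM) added; DTNB 0.33 mM final. At least five inhibitor levels plotted as Dixon plot; IC50 from x-intercept. Triplicates, two or three independent experiments.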

[10] = Toxicity in po dosed rat assessed as maximum tolerated dose at which reversible and non-life threatening cholinergic effect observed; format: organism-based; conditions: in vivo; summary of the method: as §1
Rattus norvegicus [11] = experiment: Inhibition of total plasma cholinesterase in rat at 10 mg/kg, po measured 60 mins post dose; format: functional; conditions: 1 h; summary of the method: as §4
Rattus norvegicus [12] = experiment: Inhibition of total plasma cholinesterase in rat at >100 mg/kg, po measured 60 mins post dose; format: functional; summary of the method: as §4
Homo sapiens = species on record: Homo sapiens; experiment: Selectivity index, ratio of IC50 for purified human […] to IC50 for human recombinant AChE
Summary of the method: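 Modified Ellman assay on recombinant human AChE and human serum-purified BuChE. Enzyme and inhibitor were preincubated 30 min at 25 °C in 10 mM Tris pH 8.0, then ATCh (0.3 mM) was added with DTNB (0.33 mM final). A405 was read for 5 min and initial rates compared to control. IC50s come from Dixon plots (≥5 inhibitor concentrations), triplicate, 2–3 independent runs. Selectivity is the ratio of the two IC50s.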

Rattus norvegicus [13] = experiment: Inhibition of cholinesterase activity in rat assessed as reconstituted enzyme-mediated release of amphetamine in to plasma at 64 mg/kg, po measured 1 hr post dose; format: functional
Summary of the method: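 Rats dosed orally with test compound in saline; plasma collected 1 h post-dose and amphetamine content quantified by LC/MS/MS.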

Rattus norvegicus [14] = experiment: Memory enhancing effect in rat Scopolamine passive avoidance model assessed as reversal of Scopolamine-induced amnesia by measuring step-through latencies at 12 mg/kg, ip compound administered 30 mins before training and Scopolamine added 40 mins before training; format: functional, organism-based; parameters: dose 12 mg/kg
Summary of the method: (§5)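 Passive avoidance in rats: scopolamine hydrobromide 0.2 mg/kg sc 40 min before training; saline or compound ip 30 min before training. Retention test 24 h later, identical to training but without foot-shock or drug; latency to enter dark chamber recorded.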

Rattus norvegicus [15] = experiment: Inhibition of total brain cholinesterase activity in rat at >100 mg/kg, po measured 30 to 180 mins post dose; format: functional; summary of the method: as §3
Rattus norvegicus [16] = experiment: Memory enhancing effect in rat Scopolamine passive avoidance model assessed as reversal of Scopolamine-induced amnesia by measuring step-through latencies at 8 mg/kg, ip compound administered 30 mins before training and Scopolamine added 40 mins before training; format: functional, organism-based; parameters: dose 8 mg/kg; summary of the method: as §5
Rattus norvegicus [17] = experiment: Toxicity in rat assessed as locomotor stimulation at 100 mg/kg, po; format: organism-based; parameters: dose 100 mg/kg, route oral; conditions: in vivo; summary of the method: as §1
Rattus norvegicus [18] = experiment: Inhibition of total brain cholinesterase activity in rat at 32 mg/kg, po measured 30 to 180 mins post dose; format: functional; summary of the method: as §3
Rattus norvegicus [19] = experiment: Inhibition of total plasma cholinesterase in rat at 32 mg/kg, po measured 60 mins post dose; format: functional; conditions: 1 h; summary of the method: as §4

Chain of Acetylcholinesterase (Homo sapiens) (P22303 whole entry): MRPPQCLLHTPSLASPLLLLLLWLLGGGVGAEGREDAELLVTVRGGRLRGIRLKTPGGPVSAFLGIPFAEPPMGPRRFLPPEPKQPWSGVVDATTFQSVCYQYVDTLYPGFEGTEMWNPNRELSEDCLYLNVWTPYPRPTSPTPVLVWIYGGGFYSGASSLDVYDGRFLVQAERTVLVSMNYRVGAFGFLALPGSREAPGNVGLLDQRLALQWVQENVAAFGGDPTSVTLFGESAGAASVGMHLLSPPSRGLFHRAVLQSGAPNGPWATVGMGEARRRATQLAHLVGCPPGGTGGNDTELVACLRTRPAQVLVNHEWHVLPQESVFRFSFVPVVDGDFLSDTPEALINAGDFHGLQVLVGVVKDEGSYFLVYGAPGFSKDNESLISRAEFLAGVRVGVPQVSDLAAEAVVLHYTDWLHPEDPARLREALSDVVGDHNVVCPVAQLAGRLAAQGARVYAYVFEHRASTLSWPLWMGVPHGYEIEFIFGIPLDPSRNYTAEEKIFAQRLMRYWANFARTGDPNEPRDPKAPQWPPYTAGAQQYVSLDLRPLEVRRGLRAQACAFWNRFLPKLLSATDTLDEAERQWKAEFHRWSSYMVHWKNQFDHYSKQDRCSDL
Chain of Cholinesterase (P06276 whole entry): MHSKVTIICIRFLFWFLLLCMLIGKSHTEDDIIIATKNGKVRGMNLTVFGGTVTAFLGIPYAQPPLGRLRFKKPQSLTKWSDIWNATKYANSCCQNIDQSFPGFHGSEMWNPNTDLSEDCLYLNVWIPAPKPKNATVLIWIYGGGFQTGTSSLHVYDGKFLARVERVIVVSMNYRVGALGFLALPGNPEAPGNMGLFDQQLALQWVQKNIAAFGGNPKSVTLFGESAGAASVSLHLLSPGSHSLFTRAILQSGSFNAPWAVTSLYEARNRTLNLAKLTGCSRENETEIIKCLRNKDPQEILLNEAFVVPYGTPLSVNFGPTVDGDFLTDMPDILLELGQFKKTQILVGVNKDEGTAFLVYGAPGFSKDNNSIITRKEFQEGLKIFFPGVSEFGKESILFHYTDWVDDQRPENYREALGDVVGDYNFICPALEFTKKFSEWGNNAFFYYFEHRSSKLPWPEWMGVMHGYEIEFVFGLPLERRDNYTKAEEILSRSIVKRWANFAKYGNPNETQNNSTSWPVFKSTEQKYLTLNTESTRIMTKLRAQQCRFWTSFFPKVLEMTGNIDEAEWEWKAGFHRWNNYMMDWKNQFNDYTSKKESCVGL

CCN(C)C(=O)Oc1cccc([C@H](C)N(C)C)c1 [RIVASTIGMINE]
Activity (Rattus norvegicus [1]): Toxic | inhibition in vivo at 5 mg/kg (Rattus norvegicus [2]): 39% | Activity (Rattus norvegicus [3]): Toxic | Activity (Rattus norvegicus [4]): Toxic | T1/2 [5]: > 24 h | inhibition in vivo at 5 mg/kg (Rattus norvegicus [6]): 56%

C[C@@H](c1cccc(OC(=O)N(C)[C@@H](C)Cc2ccccc2)c1)N(C)C.Cl
inhibition (INH) (Rattus norvegicus [7]): 50% | inhibition (INH) (Rattus norvegicus [8]): 50% | T1/2 [5]: > 24 h

C[C@H](Cc1ccccc1)N(C)C(=O)Oc1cccc([C@H](C)N(C)C)c1.Cl
inhibition in vivo at 10 mg/kg (Rattus norvegicus [9]): 64% | pIC50 (Cholinesterase): 4.61 | MTD [10]: 10 mg/kg | T1/2 [5]: > 24 h | inhibition in vivo at 10 mg/kg (Rattus norvegicus [11]): 45%

C[C@@H](Cc1ccccc1)NC(=O)Oc1cccc([C@H](C)N(C)C)c1.Cl
inhibition (INH) (Rattus norvegicus [12]): 59% | Ratio IC50 (Homo sapiens): 14 | Activity (Rattus norvegicus [13]): 17 ng/mL | inhibition (Rattus norvegicus [14]): Active | inhibition (INH) (Rattus norvegicus [15]): 72% | T1/2 [5]: 1.2 h | inhibition (Rattus norvegicus [16]): Active | Activity (Rattus norvegicus [17]): Non-toxic

C[C@H](Cc1ccccc1)NC(=O)Oc1cccc([C@H](C)N(C)C)c1
Ratio IC50 (Homo sapiens): 1 | inhibition in vivo at 32 mg/kg (Rattus norvegicus [18]): 25% | inhibition in vivo at 32 mg/kg (Rattus norvegicus [19]): 26% | T1/2 [5]: 12 h
